Consider 54 molecules from PubChem BioAssay AID624466 (The Scripps Research Institute Molecular Screening Center, 2012).

A word on the inhibition: it is the change of the read-out against control, counted positive when it falls.

SMILES strings stand for the structures. Out of some 360,000 compounds screened, about 5,400 (1.5%) were called active. The sample holds actives, similar compounds and a random draw of the others, so the mix is not that of the screen.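 The calls were made as follows: active = inhibition above a per-plate cutoff, the mean inhibition of test compounds on that plate plus 3 SD (cut at about 49% in these data); inactive = the rest.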

The target in this assay is Trace amine-associated receptor 1 (Homo sapiens) (UniProt Q96RJ0). The experiment in a line: human TAAR1 antagonists, primary screen, Fluo-8 calcium fluorescence, CHO RD-HGA16 cells (AID 624466).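 Also: 0% = DMSO plus EC80 beta-PEA response and 100% = DMSO alone without agonist.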 Conditions: CHO RD-HGA16 TAAR1, Fluo-8 calcium fluorescence, antagonist; at 3 µM; active compounds read high. The method in brief: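 Material: RD-HGA16 CHO cells with stable hTAAR1 and Gα16; Dosing: single nominal final test compound concentration of 3 µM; Schedule: seeding 17-24 h prior, 75-min 37 °C, 30-min RT dye loading; Detection: kinetic Fluo-8 calcium fluorescence measurement; Measure: % inhibition from peak post-agonist over basal fluorescence ratio; Benchmarks: vehicle and agonist controls.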
Sequence of Trace amine-associated receptor 1 (Homo sapiens) (Q96RJ0 whole entry, looked up): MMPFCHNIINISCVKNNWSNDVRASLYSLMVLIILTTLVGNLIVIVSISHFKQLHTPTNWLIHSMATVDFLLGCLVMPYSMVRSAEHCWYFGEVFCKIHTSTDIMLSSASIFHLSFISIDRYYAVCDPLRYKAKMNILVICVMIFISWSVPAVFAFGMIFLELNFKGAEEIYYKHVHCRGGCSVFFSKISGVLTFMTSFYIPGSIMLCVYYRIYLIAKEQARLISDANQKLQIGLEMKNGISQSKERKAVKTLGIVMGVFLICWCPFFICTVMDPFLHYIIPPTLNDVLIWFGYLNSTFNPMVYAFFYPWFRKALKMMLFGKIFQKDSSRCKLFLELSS
As to `CN(CC(=O)NCc1ccc(Cl)cc1)S(=O)(=O)c1cccs1`, the inhibition is -2.12% (inactive).
Take `COC(=O)Cc1nnn2c1[C@H](C)[C@H](c1ccccc1Br)OCC2`: the inhibition is 73.5% (active).
In the case of `COc1ccc(NC(=O)CN(C)C(=O)c2cc(-c3ccc(C)o3)nc3ccccc23)cc1`, the inhibition was 54.9% (active).
The figure for `CCS(=O)(=O)c1ccc(-c2cccc(NC(=O)c3ccc(Br)o3)c2)nn1` is 13.4% (inactive); for `COc1ccc(OC)c(C(=O)NC2CCCc3c2cnn3-c2cc(C)cc(C)c2)c1` (centres undefined) it is -17.8% (inactive); for `O=C(Nc1ccc(C2CC2(Cl)Cl)cc1)c1cccc([N+](=O)[O-])c1` (centres undefined) it is 49.6% (active).
For `CC(C)(C)c1ccc(SCCc2ccncc2)cc1`, the inhibition was 49.2% (active).
As for `COC(=O)[C@]12CCCCC=C1N(Cc1ccc3c(c1)OCO3)C(=O)[C@H](CC(=O)N1CCOCC1)C2`, the inhibition was 2.33% (inactive).
The figure for `COC(=O)c1ccccc1SC1CC(=O)N(c2cccc(C)c2)C1=O` (centres undefined) is -3.32% (inactive); for `Fc1ccccc1/C=N/Nc1cc(N2CCCCC2)ncn1` it is -0.85% (inactive).
Consider `c1ccc(Cn2nnc3c(NCC4CC4)ncnc32)cc1`, for which the inhibition was -5.34% (inactive).
The figure for `Cc1cc(C)c([N+](=O)[O-])cc1-c1ccc(/C=N/NC(=O)c2nonc2N)o1` is 52% (active); for `CSc1ccc(C#N)cc1NC(=O)c1cccc(Cl)c1` it is -1.36% (inactive); for `Cc1ccc(S(=O)(=O)N[C@H]2CCC[C@@H]2O)cc1` it is -6.11% (inactive).
For `Cc1cccc(C)c1NC(=O)CNC(=O)Cc1ccc(Br)cc1` the value was -2.34% (inactive).
As to `COC(=O)c1cc(S(=O)(=O)Nc2ccc(C)c(F)c2)c[nH]1`, the inhibition was 3.38% (inactive).
For `O=C(N/C(=C\c1ccc([N+](=O)[O-])cc1)C(=O)N1CCCCC1)c1ccco1`, the inhibition is 9.56% (inactive).
On to `O=C1[C@H]2[C@@H](c3ccc(C(F)(F)F)cc3)N[C@]3(CCCN(Cc4ccc(Br)cc4)C3=O)[C@H]2C(=O)N1Cc1ccccc1`, for which the inhibition is -23.7% (inactive).
The figure for `Cc1cc(OCc2ccc(C(=O)Nc3ccc(C(=O)O)cc3)o2)ccc1Cl` is 50.2% (active).
For `C/C(=N/NC(=O)CCc1ccccc1)c1ccco1` the value was -8.62% (inactive).
For `CC(C)(CCl)C(=O)Nc1ccc(Sc2ccc(F)cc2)cc1` the value was 57.9% (active); for `Cc1ccsc1C(=O)NNC(=O)COc1ccc(Br)cc1`, -10.4% (inactive); for `O=C(O)c1ccc(S(=O)(=O)c2ccccc2)s1`, 7.73% (inactive).
Consider `OC(COc1ccccc1)CN1CCN(c2cccc(Cl)c2)CC1` (centres undefined), for which the inhibition was -33.9% (inactive).
For the molecule `Cc1ccc(OCCC(=O)OCC(=O)N2c3ccccc3NC(=O)C2(C)C)cc1`, the inhibition is 50.6% (active).
For `Cc1ccc(CN(CC(=O)NC2CCCCC2)C(=O)c2csnn2)cc1` the value was 10.9% (inactive).
The figure for `Cc1cc(OC(=O)NCCc2ccc(F)cc2)ccc1F` is -10.5% (inactive).
Turning to `O=C1CCC/C=C/C[C@@H](CC(=O)N(CCO)Cc2ccccc2)C(=O)NC[C@H](c2ccccc2)O1`, the inhibition was -5.27% (inactive).
For `COC(=O)C1(C(=O)OC)C[C@H](c2ccccc2)N(Cc2ccccc2OC)[C@@H]1c1ccccc1` the value was -23.2% (inactive); for `CCN(CC)C(=O)CCC(=O)Nc1ccc(C(=O)OC)cc1`, -5.5% (inactive).
The figure for `NC(=O)COc1ccc(/C=N/NC(=O)C2CCCN2S(=O)(=O)c2ccc(Cl)cc2)cc1` (centres undefined) is 15.8% (inactive); for `Nc1[nH]c(C(=O)c2ccccc2)c(-c2ccncc2)c1C(=O)NCc1cccc2ccccc12` it is 36.1% (inactive).
The figure for `O=C(Nc1cccc(NC(=O)c2ccc(Br)cc2)c1)c1ccccc1` is 66% (active); for `C[N+](C)(C)CCNC(=O)c1cc[n+](Cc2ccccc2)c(/C=N/O)c1` it is 5.47% (inactive); for `COc1ccc(-c2ccc(CCC(=O)O)n2-c2ccc(O)cc2)cc1` it is -5.35% (inactive).
Turning to `COc1ccc(-n2c(-c3ccc(Cl)cc3)n[nH]c2=S)c(OC)c1`, the inhibition was -24.1% (inactive).
On to `CCOc1ccc(N2CC(C(=O)N/N=C/c3sccc3C)CC2=O)cc1` (centres undefined), for which the inhibition is 105% (active).
For `COc1ccc(OC)c2[nH]c(=O)c(CCNC(=O)C(C)(C)C)cc12` the value was -17% (inactive); for `C[C@@H]1CN([C@H](C)CO)S(=O)(=O)c2ccc(C#C[C@@H](C)O)cc2O[C@@H]1CN(C)Cc1ccc(-c2ccccc2)cc1`, -12.7% (inactive); for `CCOc1cc(N2CCOCC2)c(OCC)cc1NC(=O)COc1cccc2cccnc12`, 56.4% (active).
For `COC(=O)c1ccc2nc(-c3cccc(Br)c3)c(Cc3ccc(OC)cc3C)n2c1`, the inhibition is -4.86% (inactive).
With `CC(=O)Nc1ccc(NC(=O)C(C)OC(=O)c2ccccc2C(=O)c2ccc(Cl)c([N+](=O)[O-])c2)cc1` (centres undefined), the inhibition is 13.5% (inactive).
For `C[C@H](NC(=O)c1ccccc1)C(=O)OCC(=O)c1c[nH]c2ccccc12` the value was 52.1% (active); for `COc1ccc(C(=O)OC(C)C(=O)NC2CCCC2)cc1S(=O)(=O)N1CCOCC1` (centres undefined), -9.55% (inactive); for `c1ccc2c(c1)CCc1snnc1-2`, -2.49% (inactive).
For `COc1cc(OC)c(N2CC(C(=O)Nc3cc(Cl)ccc3N3CCOCC3)CC2=O)cc1Cl` (centres undefined), the inhibition is 6.19% (inactive).
With `Cc1cccc(C)c1NC(=O)C(c1cccc(F)c1)N1CCN(C)CC1` (centres undefined), the inhibition was -12.4% (inactive).
For `CCOc1ccc(NS(=O)(=O)c2cc(C)c(C)cc2C)cc1` the value was 18.6% (inactive).
On to `Cc1cccc(C)c1NC(=O)COC(=O)c1c(C)nn(-c2ccccc2)c1C`, for which the inhibition is -6.4% (inactive).
For `CCc1nnc(NC(=O)CSc2nnnn2-c2cccc(C(C)=O)c2)s1` the value was -22.1% (inactive).
`C[C@H]1CN([C@@H](C)CO)S(=O)(=O)c2ccc(-c3cccc(F)c3)cc2O[C@@H]1CN(C)C`: the inhibition is -12.6% (inactive).
The figure for `NC(=O)C1CCN(C(=O)c2ccc3c(=O)n(Cc4cccc(Br)c4)c(=S)[nH]c3c2)CC1` is -0.46% (inactive).
For `O=C(Nc1cccc(NC(=O)N2CCN(c3ccccc3)CC2)c1)N1CCN(c2ccccc2)CC1`, the inhibition was 53.4% (active).
On to `COc1ccccc1CNC(=O)C1CCCN(S(=O)(=O)c2cccc3cccnc23)C1` (centres undefined), for which the inhibition is -10.9% (inactive).
